≈ marks a conversion by molar mass, not a printed value.
How the values were obtained:
A549 = experiment: In vitro cytotoxicity against A549 (human lung carcinoma) cell line.; type: functional, cell-based
Procedure, shortened: (§1)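 Inhibition of cell proliferation measured against untreated cells after 72 h incubation at 37 °C. Read-out by MTT colorimetric microtiter assay. IC50 taken as the agent concentration giving 50% inhibition of proliferation.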

B16-F10 = experiment: In vitro cytotoxicity against B16F10 (mouse melanoma) cell line.; type: functional, cell-based; procedure, shortened: as §1
HT-29 = experiment: In vitro cytotoxicity against HT-29 (human colon adenocarcinoma) cell line.; type: functional, cell-based; procedure, shortened: as §1
P388 = experiment: In vitro cytotoxicity against P388 (murine leukemia) cell line.; type: functional, cell-based; conditions: Mus musculus; procedure, shortened: as §1
[1] = Compound was tested for the concentration of agent which reduces the supernatant protein concentration (tubulin, 1 mg/mL) by 50%; ED50/ED50taxol; type: functional
Procedure, shortened: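 Tubulin assembly assay with tubulin at 1 mg/mL, 15 min at 37 °C. Read-out is protein left in the supernatant. ED50 is the agent concentration that lowers supernatant protein by 50%. Value expressed as a ratio to the ED50 of taxol.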

| Compound | IC50 (A549) [µg/mL] | IC50 (B16-F10) [µg/mL] | IC50 (HT-29) [µg/mL] | IC50 (P388) [µg/mL] | Ratio [1] |
| --- | --- | --- | --- | --- | --- |
| COC[C@H](NC(=O)c1ccccc1)[C@@H](O)C(=O)O[C@H]1C[C@@]2(O)[C@@H](OC(=O)c3ccccc3)[C@@H]3[C@]4(OC(C)=O)CO[C@@H]4C[C@H](O)[C@@]3(C)[C@@H](O)[C@H](OC(C)=O)C(=C1C)C2(C)C | > 0.1 | > 0.1 | 0.079 (≈ 0.0959 µM) | > 0.1 | 3.14 |
| CC(=O)O[C@@H]1C2=C(C)[C@@H](OC(=O)[C@H](O)[C@@H](NC(=O)OC(C)(C)C)C(C)O)C[C@@](O)([C@@H](OC(=O)c3ccccc3)[C@@H]3[C@]4(OC(C)=O)CO[C@@H]4C[C@H](O)[C@@]3(C)[C@H]1O)C2(C)C (single isomer, unassigned) [listing 1 of 2 here] | > 0.1 | > 0.1 | > 0.1 | > 0.1 |  |
| CC(=O)O[C@@H]1C2=C(C)[C@@H](OC(=O)[C@H](O)[C@@H](NC(=O)OC(C)(C)C)C(C)O)C[C@@](O)([C@@H](OC(=O)c3ccccc3)[C@@H]3[C@]4(OC(C)=O)CO[C@@H]4C[C@H](O)[C@@]3(C)[C@H]1O)C2(C)C (mixture of isomers) |  |  |  |  | 1.2 |
| C=C[C@H](NC(=O)OC(C)(C)C)[C@@H](O)C(=O)O[C@H]1C[C@@]2(O)[C@@H](OC(=O)c3ccccc3)[C@@H]3[C@]4(OC(C)=O)CO[C@@H]4C[C@H](O)[C@@]3(C)[C@@H](O)[C@H](OC(C)=O)C(=C1C)C2(C)C | 0.0011 (≈ 0.00137 µM) | 0.0044 (≈ 0.00549 µM) | 0.0018 (≈ 0.00224 µM) | 0.016 (≈ 0.02 µM) | 0.92 |
| CC(=O)O[C@@H]1C2=C(C)[C@@H](OC(=O)[C@H](O)[C@@H](NC(=O)OC(C)(C)C)C(C)O)C[C@@](O)([C@@H](OC(=O)c3ccccc3)[C@@H]3[C@]4(OC(C)=O)CO[C@@H]4C[C@H](O)[C@@]3(C)[C@H]1O)C2(C)C (single isomer, unassigned) [listing 2 of 2 here] |  |  |  |  | 0.8 |
| CC(=O)O[C@@H]1C2=C(C)[C@@H](OC(=O)[C@H](O)[C@@H](NC(=O)OC(C)(C)C)c3ccccc3)C[C@@](O)([C@@H](OC(=O)c3ccccc3)[C@@H]3[C@]4(OC(C)=O)CO[C@@H]4C[C@H](O)[C@@]3(C)[C@H]1O)C2(C)C | 0.003 (≈ 0.00352 µM) | 0.0004 (≈ 0.00047 µM) | 0.00016 (≈ 0.000188 µM) | 0.0025 (≈ 0.00293 µM) | 0.87 |
| CC(=O)O[C@@H]1C2=C(C)[C@@H](OC(=O)[C@H](O)[C@@H](NC(=O)OC(C)(C)C)[C@H](O)CO)C[C@@](O)([C@@H](OC(=O)c3ccccc3)[C@@H]3[C@]4(OC(C)=O)CO[C@@H]4C[C@H](O)[C@@]3(C)[C@H]1O)C2(C)C | > 0.1 | > 0.1 | > 0.1 | > 0.1 | 2.71 |
| CC(=O)O[C@@H]1C2=C(C)[C@@H](OC(=O)[C@H](O)[C@H](COc3ccccc3)NC(=O)c3ccccc3)C[C@@](O)([C@@H](OC(=O)c3ccccc3)[C@@H]3[C@]4(OC(C)=O)CO[C@@H]4C[C@H](O)[C@@]3(C)[C@H]1O)C2(C)C | 0.092 (≈ 0.104 µM) | 0.084 (≈ 0.0948 µM) | 0.039 (≈ 0.044 µM) | > 0.1 | 5.81 |
| CC(=O)O[C@@H]1C2=C(C)[C@@H](OC(=O)[C@H](O)[C@@H](NC(=O)OC(C)(C)C)C3CCCCC3)C[C@@](O)([C@@H](OC(=O)c3ccccc3)[C@@H]3[C@]4(OC(C)=O)CO[C@@H]4C[C@H](O)[C@@]3(C)[C@H]1O)C2(C)C | 0.0065 (≈ 0.00758 µM) | 0.0057 (≈ 0.00664 µM) | 0.005 (≈ 0.00583 µM) | 0.014 (≈ 0.0163 µM) | 0.57 |
| CC(=O)O[C@@H]1C2=C(C)[C@@H](OC(=O)[C@H](O)[C@@H](NC(=O)c3ccccc3)c3ccccc3)C[C@@](O)([C@@H](OC(=O)c3ccccc3)[C@@H]3[C@]4(OC(C)=O)CO[C@@H]4C[C@H](O)[C@@]3(C)[C@H]1O)C2(C)C | 0.019 (≈ 0.0222 µM) | 0.025 (≈ 0.0292 µM) | 0.08 (≈ 0.0935 µM) | 0.053 (≈ 0.0619 µM) | 0.86 |
| CC(=O)O[C@@H]1C2=C(C)[C@@H](OC(=O)[C@H](O)[C@H](CC(C)C)NC(=O)OC(C)(C)C)C[C@@](O)([C@@H](OC(=O)c3ccccc3)[C@@H]3[C@]4(OC(C)=O)CO[C@@H]4C[C@H](O)[C@@]3(C)[C@H]1O)C2(C)C | 0.00012 (≈ 0.000144 µM) | 0.0009 (≈ 0.00108 µM) | 0.00038 (≈ 0.000457 µM) | 0.00036 (≈ 0.000433 µM) | 0.95 |
| CC(=O)O[C@@H]1C2=C(C)[C@@H](OC(=O)[C@H](O)[C@@H](NC(=O)OC(C)(C)C)c3cscn3)C[C@@](O)([C@@H](OC(=O)c3ccccc3)[C@@H]3[C@]4(OC(C)=O)CO[C@@H]4C[C@H](O)[C@@]3(C)[C@H]1O)C2(C)C | 0.0063 (≈ 0.00733 µM) | 0.0003 (≈ 0.000349 µM) | 0.00092 (≈ 0.00107 µM) | 0.0014 (≈ 0.00163 µM) | 1.36 |
| CCCC[C@H](NC(=O)OC(C)(C)C)[C@@H](O)C(=O)O[C@H]1C[C@@]2(O)[C@@H](OC(=O)c3ccccc3)[C@@H]3[C@]4(OC(C)=O)CO[C@@H]4C[C@H](O)[C@@]3(C)[C@@H](O)[C@H](OC(C)=O)C(=C1C)C2(C)C | 0.0095 (≈ 0.0114 µM) | 0.0097 (≈ 0.0117 µM) | 0.0088 (≈ 0.0106 µM) | 0.018 (≈ 0.0216 µM) | 2.15 |
| CC[C@H](NC(=O)OC(C)(C)C)[C@@H](O)C(=O)O[C@H]1C[C@@]2(O)[C@@H](OC(=O)c3ccccc3)[C@@H]3[C@]4(OC(C)=O)CO[C@@H]4C[C@H](O)[C@@]3(C)[C@@H](O)[C@H](OC(C)=O)C(=C1C)C2(C)C | 0.00083 (≈ 0.00103 µM) | 0.0032 (≈ 0.00398 µM) | 0.0014 (≈ 0.00174 µM) | 0.011 (≈ 0.0137 µM) | 0.61 |
| CCCCC[C@H](NC(=O)OC(C)(C)C)[C@@H](O)C(=O)O[C@H]1C[C@@]2(O)[C@@H](OC(=O)c3ccccc3)[C@@H]3[C@]4(OC(C)=O)CO[C@@H]4C[C@H](O)[C@@]3(C)[C@@H](O)[C@H](OC(C)=O)C(=C1C)C2(C)C | 0.012 (≈ 0.0142 µM) | 0.014 (≈ 0.0165 µM) | 0.016 (≈ 0.0189 µM) | 0.016 (≈ 0.0189 µM) | 2 |
| CCCC[C@@H](NC(=O)OC(C)(C)C)[C@@H](O)C(=O)O[C@H]1C[C@@]2(O)[C@@H](OC(=O)c3ccccc3)[C@@H]3[C@]4(OC(C)=O)CO[C@@H]4C[C@H](O)[C@@]3(C)[C@@H](O)[C@H](OC(C)=O)C(=C1C)C2(C)C | > 0.1 | > 0.1 | 0.067 (≈ 0.0805 µM) | > 0.1 | 9.74 |
| CC(=O)O[C@@H]1C2=C(C)[C@@H](OC(=O)[C@H](O)[C@H](C)NC(=O)OC(C)(C)C)C[C@@](O)([C@@H](OC(=O)c3ccccc3)[C@@H]3[C@]4(OC(C)=O)CO[C@@H]4C[C@H](O)[C@@]3(C)[C@H]1O)C2(C)C | 0.015 (≈ 0.019 µM) | 0.019 (≈ 0.0241 µM) | 0.0083 (≈ 0.0105 µM) | 0.043 (≈ 0.0544 µM) | 1.08 |
| CC(=O)O[C@@H]1C2=C(C)[C@@H](OC(=O)[C@H](O)[C@H](Cc3ccccc3)NC(=O)OC(C)(C)C)C[C@@](O)([C@@H](OC(=O)c3ccccc3)[C@@H]3[C@]4(OC(C)=O)CO[C@@H]4C[C@H](O)[C@@]3(C)[C@H]1O)C2(C)C | > 0.1 | > 0.1 | > 0.1 | > 0.1 | > 17.1 |
| CC(=O)O[C@@H]1C2=C(C)[C@@H](OC(=O)[C@H](O)[C@@H](NC(=O)OC(C)(C)C)[C@H]3COC(C)(C)O3)C[C@@](O)([C@@H](OC(=O)c3ccccc3)[C@@H]3[C@]4(OC(C)=O)CO[C@@H]4C[C@H](O)[C@@]3(C)[C@H]1O)C2(C)C | > 0.1 | 0.086 (≈ 0.0982 µM) | > 0.1 | > 0.1 | 7.91 |
